Consider 38 compounds from ChEMBL document CHEMBL2150999, “Design, synthesis and biological evaluation of benzo[e][1,2,4]triazin-7(1H)-one and [1,2,4]-triazino[5,6,1-jk]carbazol-6-one derivatives as dual inhibitors of beta-amyloid aggregation and acetyl/butyryl cholinesterase” (Eur J Med Chem, 2012).

For series [1], the target named is Cholinesterase (Equus caballus) (UniProt P81908). Description: Inhibition of equine serum BChE using butyrylthiocholine iodide as substrate at 10 uM after 20 mins by Ellman's method.
Chain of Cholinesterase (Equus caballus) (P81908 whole entry): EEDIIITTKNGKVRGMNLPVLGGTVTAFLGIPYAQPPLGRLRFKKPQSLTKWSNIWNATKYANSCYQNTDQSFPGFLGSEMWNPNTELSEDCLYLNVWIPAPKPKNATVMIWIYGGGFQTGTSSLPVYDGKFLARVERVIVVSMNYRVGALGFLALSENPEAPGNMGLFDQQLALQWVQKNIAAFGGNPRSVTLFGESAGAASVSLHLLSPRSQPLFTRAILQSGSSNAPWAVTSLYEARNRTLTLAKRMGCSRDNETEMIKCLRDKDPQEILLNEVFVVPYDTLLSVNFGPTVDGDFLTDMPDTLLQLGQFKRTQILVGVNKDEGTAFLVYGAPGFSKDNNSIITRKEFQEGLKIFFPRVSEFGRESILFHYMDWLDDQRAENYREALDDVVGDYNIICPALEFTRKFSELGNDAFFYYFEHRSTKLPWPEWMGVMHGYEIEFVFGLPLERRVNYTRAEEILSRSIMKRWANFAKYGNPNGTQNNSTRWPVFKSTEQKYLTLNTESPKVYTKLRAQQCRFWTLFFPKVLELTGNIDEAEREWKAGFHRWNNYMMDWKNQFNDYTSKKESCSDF
Series [2] in a line: Inhibition of HFIP-induced amyloid beta (1-40) aggregation after 2 hrs by thioflavin T fluorescence method. The method, boiled down:
(§1)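 Pre-monomerized Aβ1-40 (HFIP-dissolved, lyophilized) at 30 µM in PBS (0.01 M, NaCl 0.1 M, pH 7.4) with 2% HFIP and 10% DMSO, coincubated with compound in triplicate at 25 °C for 2 h. Sample mixed with 25 µM ThT in 0.025 M phosphate pH 6.0; excitation 440 nm, emission 485 nm. Peptide-free blanks subtracted; % inhibition versus control. Primary screen at 100 µM. IC50 from 5–7 concentrations (200–0.01 µM) tested in duplicate, three independent experiments.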

Series [3] addresses Acetylcholinesterase (Electrophorus electricus) (UniProt O42275). Description: Inhibition of electric eel AChE using acetylthiocholine iodide as substrate at 10 uM after 20 mins by Ellman's method. (In general: DTNB colorimetry detects thiols as they appear.)
Series [4] is described as follows: Inhibition of HFIP-induced amyloid beta (1-40) aggregation at 100 uM after 2 hrs by thioflavin T fluorescence method. The method in brief:
as §1

The target in the next series is Cholinesterase (Equus caballus, UniProt P81908). Description: Inhibition of equine serum BChE using butyrylthiocholine iodide as substrate after 20 mins by Ellman's method. The method, boiled down:
(§2)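 Enzyme (eel AChE 463 U/mg or equine serum BChE 13 U/mg) in 0.1 M phosphate buffer pH 8.0 with DTNB, preincubated with inhibitor 20 min at 25 °C. Then acetylthiocholine or butyrylthiocholine iodide added; absorbance rise at 412 nm read 5.0 min at 25 °C. DMSO below 1%. IC50 from nonlinear regression of response/log(concentration), six to seven concentrations, 1×10^-8 to 1×10^-4 M. Means of three independent experiments.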

The nature of series [5]: Inhibition of amyloid beta (1-42) aggregation at 100 uM measured at 8 hrs and 24 hrs by thioflavin T fluorescence method. The method in brief:
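Aβ1-42 (30 µM) in PBS/10% DMSO at 37 °C, alone or with compound at 100 µM. ThT fluorescence (ex 440, em 485 nm) read at 8 h and 24 h, reported in arbitrary units; mean ± SEM of three independent experiments.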

In another series the target is Acetylcholinesterase (Electrophorus electricus, UniProt O42275). The series is described as follows: Inhibition of electric eel AChE using acetylthiocholine iodide as substrate after 20 mins by Ellman's method. The method, boiled down: as §2
Chain of Acetylcholinesterase (O42275 whole entry): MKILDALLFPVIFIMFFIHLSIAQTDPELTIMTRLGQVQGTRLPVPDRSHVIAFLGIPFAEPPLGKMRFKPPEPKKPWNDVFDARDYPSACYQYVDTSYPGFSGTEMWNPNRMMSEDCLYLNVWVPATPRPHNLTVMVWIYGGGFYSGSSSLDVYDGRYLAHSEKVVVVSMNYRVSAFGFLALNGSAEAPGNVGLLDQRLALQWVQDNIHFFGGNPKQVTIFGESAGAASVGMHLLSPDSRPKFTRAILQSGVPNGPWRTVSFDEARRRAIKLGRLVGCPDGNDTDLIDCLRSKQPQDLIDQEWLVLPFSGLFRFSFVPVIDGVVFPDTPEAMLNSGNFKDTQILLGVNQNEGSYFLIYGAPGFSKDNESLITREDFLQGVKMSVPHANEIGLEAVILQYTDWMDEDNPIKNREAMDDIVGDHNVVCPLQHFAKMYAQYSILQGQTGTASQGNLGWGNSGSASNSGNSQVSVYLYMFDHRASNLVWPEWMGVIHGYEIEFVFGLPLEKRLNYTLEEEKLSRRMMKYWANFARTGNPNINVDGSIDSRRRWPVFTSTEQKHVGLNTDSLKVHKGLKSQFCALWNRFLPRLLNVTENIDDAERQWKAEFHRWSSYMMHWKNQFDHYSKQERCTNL
Series [6] can be described thus: Inhibition of amyloid beta (1-40) beta-sheet transition assessed as decrease in beta-sheet level after 7 days by CD spectroscopic analysis relative to control. Conditions: concentration not given here. The method, boiled down:
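Aβ1-40 (50 µM) in PBS with 10% ethanol, alone or with compound (10 or 50 µM), incubated at 37 °C without agitation. CD spectra 195–250 nm were recorded at room temperature in a 0.1 cm cell, with buffer/ethanol or inhibitor blank baseline subtracted. Absolute ellipticity at 215 nm was followed over time and expressed relative to the control plateau.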

Series [7] can be described thus: Inhibition of amyloid beta (1-40) fibrillation assessed as isolated fibrillar aggregates formation at 10 uM after 7 days by TEM analysis. The method, boiled down: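 Aβ1-40 (50 µM) in PBS/10% ethanol, with compound at 10 or 50 µM, incubated at 37 °C for up to 10 days. Aliquots taken at 7 days were applied to carbon-coated grids and negatively stained with 2% w/v uranyl acetate. Imaged by TEM at 60 kV and 39 000-fold magnification, compared with self-aggregating control.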

Series [8] in a line: Aqueous solubility of the compound in PBS buffer. It counts as physicochemical. The method, boiled down: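 Preliminary solubility in the incubation medium (PBS with up to 10% ethanol cosolvent) measured by UV spectroscopy; used to set the maximum soluble test concentration.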

Molecules are shown by their SMILES. Converted amounts (≈) assume the structure as drawn. The source made the active and inactive calls. No cut-off for these calls is given here.

Chain of Acetylcholinesterase (Electrophorus electricus) (O42275 24-633 limits assumed): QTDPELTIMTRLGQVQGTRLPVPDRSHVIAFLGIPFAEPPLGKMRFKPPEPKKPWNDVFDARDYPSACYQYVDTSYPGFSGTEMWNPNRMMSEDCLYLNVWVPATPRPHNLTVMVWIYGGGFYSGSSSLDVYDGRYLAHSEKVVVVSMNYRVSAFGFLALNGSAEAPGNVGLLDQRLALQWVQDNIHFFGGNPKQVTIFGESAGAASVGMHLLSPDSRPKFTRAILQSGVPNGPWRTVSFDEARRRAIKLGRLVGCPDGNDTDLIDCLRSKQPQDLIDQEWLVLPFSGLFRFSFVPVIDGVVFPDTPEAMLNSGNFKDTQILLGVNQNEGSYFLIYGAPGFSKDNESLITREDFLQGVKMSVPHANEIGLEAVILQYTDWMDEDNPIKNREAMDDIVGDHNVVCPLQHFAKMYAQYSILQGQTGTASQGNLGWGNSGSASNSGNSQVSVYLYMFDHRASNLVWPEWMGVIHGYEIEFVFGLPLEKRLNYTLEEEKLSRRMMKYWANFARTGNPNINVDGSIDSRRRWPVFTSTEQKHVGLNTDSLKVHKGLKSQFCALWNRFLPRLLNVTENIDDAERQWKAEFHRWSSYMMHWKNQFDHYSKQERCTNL
Chain of Cholinesterase (P81908 whole entry): as the sequence (P81908 whole entry) above

The term inhibition denotes the relative decrease from the control value, in per cent. As a reminder, the IC50 is the midpoint of a concentration-inhibition curve. Low readings indicate inhibition by little substance, high ones a need for much substance. `CN(Cc1ccccc1)c1cc2nc(-c3ccccc3)nn(-c3ccccc3)c-2cc1=O`: the inhibition in [1] was determined as 22%; in series [3] it was 56%. Also, half-maximal inhibition in [2] (IC50) was put at 1000 nM.

Take `CN(Cc1ccccc1)c1cc2nc(-c3ccccc3)nn3c4ccccc4c(c1=O)c23`: the inhibition amounted to 26% in series [1] and 53% in [3]. In series [2], this compound displayed an IC50 of 4100 nM.

For the compound `COc1cc2nc(-c3ccccc3)nn3c4ccccc4c(c1=O)c23`, the values for the inhibition in series [1], in series [4] and in [3] were 11%, 33% and 52%, respectively.

Consider `CN(C)CCCN(C)c1cc2nc(-c3ccccc3)nn(-c3ccccc3)c-2cc1=O`, for which the inhibition in [1] is 18%; in series [4] it was 45%; in series [3], 46%.

With `CN(CCCCCCCCN(C)c1cc2nc(-c3ccccc3)nn(-c3ccccc3)c-2cc1=O)Cc1ccccc1`, the IC50 on Cholinesterase was found to be 310 nM; in [2], 65000 nM. The same compound gave an inhibition in [3] of 50%.

Turning to `COc1cc2nc(-c3ccccc3)nn(-c3ccccc3)c-2cc1=O`, the inhibition in series [1] was found to be 15%; in series [4] it was 60%; in [3], 47%.

`O=c1cc2n(-c3ccccc3)nc(-c3ccccc3)nc-2cc1N1CCSCC1`: the figures for the inhibition in series [1], in [4] and in series [3] were 0%, 62% and 42%, respectively.

With `CC1CCCN(c2cc3nc(-c4ccccc4)nn(-c4ccccc4)c-3cc2=O)C1` (stereo not drawn), the inhibition in series [1] stood at 25%; in [3], 55%. The compound also returned an IC50 in series [2] of 730 nM.

As to `CC1CCN(c2cc3nc(-c4ccccc4)nn(-c4ccccc4)c-3cc2=O)CC1`, the inhibition in series [1] came to 11%; in series [4], 68%; in [3], 48%.

In the case of `CN(c1ccccc1)c1cc2nc(-c3ccccc3)nn(-c3ccccc3)c-2cc1=O`, the inhibition in series [1] stood at 11%; in series [4], 51%; in series [3], 57%.

In the case of `O=c1cc2n(-c3ccccc3)nc(-c3ccccc3)nc-2cc1N1CCCCC1`, the inhibition was 7% in series [1] and 39% in [3]. In series [2], this compound yielded an IC50 of 7100 nM.

With `O=c1cc2n(-c3ccccc3)nc(-c3ccccc3)nc-2cc1N1CCc2ccccc2C1`, the inhibition is 14% in series [1], 68% in series [4] and 47% in [3].

Turning to `O=c1cc2n(-c3ccccc3)nc(-c3ccccc3)nc-2cc1N1CCC(c2ccccc2)CC1`, the inhibition came to 10% in series [1] and 35% in series [3]. In addition, the IC50 in series [2] turned out to be 1500 nM.

Take `CCN(CC)c1cc2nc(-c3ccccc3)nn(-c3ccccc3)c-2cc1=O`: the inhibition in series [1] stood at 19%; in [3], 55%. The compound also yielded an IC50 in series [2] of 17000 nM.

For the compound `O=c1cc2n(-c3ccccc3)nc(-c3ccccc3)nc-2cc1N1CCOCC1`, the values for the inhibition in series [1], in series [4] and in series [3] were 0%, 48% and 42%, respectively.

Consider `O=c1ccc2nc(-c3ccccc3)nn(-c3ccccc3)c-2c1`, for which the inhibition in series [1] came out at 27%; in series [4], 39%; in [3], 47%.

With `CN(CCCCCCCCN(C)c1cc2nc(-c3ccccc3)nn3c4ccccc4c(c1=O)c23)Cc1ccccc1`, the inhibition entry in [5] was “Active”. Moreover, the IC50 against Cholinesterase worked out at 25 nM; in series [2] it was 1400 nM. Besides, the inhibition in [3] was found to be 55%.

For `CN(C)CCCN(C)c1cc2nc(-c3ccccc3)nn3c4ccccc4c(c1=O)c23`, the IC50 against Cholinesterase was determined as 4000 nM; in series [2] it was 7600 nM. Besides, the inhibition in series [3] was determined as 49%.

Usually solubility stands for the dissolved amount per volume that the medium holds. For the compound `CN(CCCCCN(C)c1cc2nc(-c3ccccc3)nn(-c3ccccc3)c-2cc1=O)Cc1ccccc1`, the inhibition entry in series [5] and in [7] was “Active” each time. The IC50 on Acetylcholinesterase amounted to 1500 nM; against Cholinesterase, 1900 nM; in series [2] it was 1400 nM. The inhibition in series [6] is 40%. Also, the solubility in series [8] is 10 µM (≈ 5.18 µg/mL).

Compound `O=c1cc2n(-c3ccccc3)nc(-c3ccccc3)nc-2cc1N1CCN(c2ccccc2)CC1` yielded an IC50 against Acetylcholinesterase of 2200 nM. In addition, the results for the inhibition in series [1] and in series [4] were 15% and 53%, respectively.

Regarding `CC1CC(C)CN(c2cc3nc(-c4ccccc4)nn(-c4ccccc4)c-3cc2=O)C1` (stereo not drawn), the inhibition in [1] is 18%; in [3], 46%. Further, the IC50 in [2] came out at 1200 nM.

For the compound `O=c1cc2n(-c3ccccc3)nc(-c3ccccc3)nc-2cc1N1CCCC1`, the inhibition in series [1] turned out to be 15%; in [4], 68%; in [3], 54%.

`O=c1c(N2CCC(c3ccccc3)CC2)cc2nc(-c3ccccc3)nn3c4ccccc4c1c23`: the inhibition came to 11% in series [1] and 48% in [3]. The compound further yielded an IC50 in series [2] of 3900 nM.

For `O=c1c(O)c(-c2ccc(O)c(O)c2)oc2cc(O)cc(O)c12`, the inhibition entry in series [5] was “Active”.

Regarding `O=c1cc2n(-c3ccccc3)nc(-c3ccccc3)nc-2cc1N1CCCCCC1`, the inhibition was determined as 47% in series [1] and 46% in series [3]. In series [2], this compound came in with an IC50 of 2800 nM.

Consider `CN1CCN(c2cc3nc(-c4ccccc4)nn(-c4ccccc4)c-3cc2=O)CC1`, for which the inhibition was 12% in series [1], 55% in [4] and 55% in series [3].

As for `CN(CCCCCCCCNc1cc2nc(-c3ccccc3)nn3c4ccccc4c(c1=O)c23)Cc1ccccc1`, the figures for the inhibition in series [1], in [4] and in [3] were 25%, 60% and 46%, respectively.

Turning to `CN(c1cc2nc(-c3ccccc3)nn(-c3ccccc3)c-2cc1=O)C1CCCCC1`, the figures for the inhibition in series [1] and in series [3] were 37% and 55%, respectively. Also, the IC50 in [2] was determined as 4000 nM.

For `CN(CCCCCCCCNc1cc2nc(-c3ccccc3)nn(-c3ccccc3)c-2cc1=O)Cc1ccccc1`, the inhibition in [1] is 28%; in series [3] it was 45%. For the same compound, in series [2], the IC50 turned out to be 21000 nM.

For the compound `O=c1cc2n(-c3ccccc3)nc(-c3ccccc3)nc-2cc1Sc1ccccc1`, the inhibition was found to be 6% in [1], 42% in series [4] and 49% in series [3].

Turning to `CCN(CC)c1cc2nc(-c3ccccc3)nn3c4ccccc4c(c1=O)c23`, the values for the inhibition in series [1] and in series [3] were 54% and 46%, respectively. In [2], this compound registered an IC50 of 1400 nM.

For the compound `O=c1cc2n(-c3ccccc3)nc(-c3ccccc3)nc-2cc1N1CCCc2ccccc21`, the inhibition in series [1] stood at 10%; in series [3] it was 41%. This compound also displayed an IC50 in series [2] of 6700 nM.

Regarding `CC1CCCCN1c1cc2nc(-c3ccccc3)nn(-c3ccccc3)c-2cc1=O` (stereo not drawn), the inhibition result in series [5] was “Active”. Further, the values for the inhibition in [1] and in series [3] were 22% and 0%, respectively. This compound also returned an IC50 in [2] of 370 nM.

On to `CC1CCCN(c2cc3nc(-c4ccccc4)nn4c5ccccc5c(c2=O)c34)C1` (stereo not drawn), for which the inhibition in series [1] amounted to 53%; in series [3], 27%. Also, it took 5500 nM to reach half-maximal inhibition in series [2] (IC50).

On to `CCN(Cc1ccccc1)c1cc2nc(-c3ccccc3)nn(-c3ccccc3)c-2cc1=O`, for which the values for the inhibition in [1] and in series [3] were 13% and 53%, respectively. In series [2], this compound showed an IC50 of 2100 nM.

As for `O=c1cc2n(-c3ccccc3)nc(-c3ccccc3)nc-2cc1N1CCN(Cc2ccccc2)CC1`, the inhibition worked out at 18% in series [1], 61% in [4] and 56% in [3].

As to `O=c1cc2n(-c3ccccc3)nc(-c3ccccc3)nc-2cc1Nc1ccccc1`, the inhibition worked out at 9% in [1], 13% in [4] and 57% in series [3].

With `O=c1c(N2CCCC2)cc2nc(-c3ccccc3)nn3c4ccccc4c1c23`, the inhibition is 52% in series [1] and 44% in series [3]. This compound registered a half-maximal inhibitory concentration (IC50) in series [2] of 2000 nM.
